In ChEMBL document CHEMBL1132174, “Anti-AIDS agents. 37. Synthesis and structure-activity relationships of (3'R,4'R)-(+)-cis-khellactone derivatives as novel potent anti-HIV agents” (J Med Chem, 1999):

Assays:
[1] = tested on: Human immunodeficiency virus 1; test: Anti-HIV activity in H9 lymphocytes.; format: functional, organism-based
[2] = tested on: Human immunodeficiency virus 1; test: Antiviral activity against HIV-1 in H9 lymphocytes.; format: functional, organism-based
[3] = Therapeutic index in H9 lymphocytes.; format: cell-based; details: human, read-out: Therapeutic index
[4] = tested on: CEM-SS; test: The compound was tested for anti HIV activity in CEM-SS cell lines; format: functional, cell-based; details: Homo sapiens
Procedure, shortened: (§1)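 Run at NCI in the CEM-SS T4 lymphocyte line. The agent was dissolved in DMSO, diluted 1:100 in medium, then serially diluted in half-log10 steps, giving a 1:200 final compound dilution. Cells were added, followed shortly by HIV-1, and incubated for 6 days at 37 °C in 5% CO2. Viable cells were read by XTT formazan spectrophotometry, with microscopic confirmation. Drug-treated infected wells were compared against drug-treated uninfected (toxicity) wells and untreated controls.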

[5] = Therapeutic index value of the cpmpound against CEM-SS cells; format: cell-based; details: human, read-out: Therapeutic index; procedure, shortened: as §1
[6] = tested on: H9; test: The compound was tested for anti HIV activity in H9 lymphocytes; No suppression; format: functional, cell-based, Homo sapiens
[7] = Therapeutic index value against H9 lymphocytes; No suppression; format: cell-based; details: human
[8] = Therapeutic index value of the cpmpound against CEM-SS cells; Inactive; format: cell-based; details: human; procedure, shortened: as §1
[9] = tested on: CEM-SS; test: The compound was tested for anti HIV activity in CEM-SS cell lines; Inactive; format: functional, cell-based, Homo sapiens; procedure, shortened: as §1

Row | Compound | IC50 ([1]; Human immunodeficiency virus 1) [µM] | EC50 [2] [nM] | selectivity ratio [3] | EC50 [4] [µM] | IC50 [4] [µM] | selectivity ratio [5] | EC50 [6] | Therapeutic index [7] | IC50 [1] [µM] | Therapeutic index [8] | EC50 [9]
1 | CC(=O)O[C@@H]1[C@H](OC(=O)C23CC4CC(CC(C4)C2)C3)c2c(ccc3c(C)cc(=O)oc23)OC1(C)C | 19 | 1140 | 16.7 | – | – | – | – | – | – | – | –
2 | Cc1cn([C@H]2C[C@H](N=[N+]=[N-])[C@@H](CO)O2)c(=O)[nH]c1=O [ZIDOVUDINE] | – | 4500 | – | 0.0038 | > 1 | – | – | – | – | – | –
3 | Cc1cc(=O)oc2c3c(ccc12)OC(C)(C)[C@H](OC(=O)C12CCC(C)(C(=O)O1)C2(C)C)[C@@H]3OC(=O)C12CCC(C)(C(=O)O1)C2(C)C (stereo in doubt; 8) | > 126 | – | – | 0.0635 | > 200 | > 3150 | – | – | – | – | –
4 | Cc1cc(=O)oc2c3c(ccc12)OC(C)(C)[C@H](O)[C@@H]3OC(=O)C12CC3CC(CC(C3)C1)C2 | 43.2 | – | – | – | – | – | Not Active | Not Active | – | – | –
5 | COc1cc2ccc3c(c2oc1=O)[C@@H](OC(=O)C12CCC(C)(C(=O)O1)C2(C)C)[C@@H](OC(=O)C12CCC(C)(C(=O)O1)C2(C)C)C(C)(C)O3 (stereo partly drawn) | > 153 | 2.38 | > 64300 | 0.494 | 16.8 | 34 | – | – | – | – | –
6 | CC(C)c1cc(=O)oc2c3c(ccc12)OC(C)(C)[C@H](OC(=O)C12CCC(C)(C(=O)O1)C2(C)C)[C@@H]3OC(=O)C12CCC(C)(C(=O)O1)C2(C)C (stereo partly drawn) | > 151 | 31.5 | > 4790 | 0.584 | > 128 | > 219 | – | – | – | – | –
7 | Cc1cc(=O)oc2c3c(ccc12)OC(C)(C)[C@H](O)[C@@H]3OC(=O)C12CCC(C)(C(=O)O1)C2(C)C (stereo partly drawn) | > 219 | – | – | – | – | – | – | – | – | – | –
8 | Cc1cc(=O)oc2c3c(ccc12)OC(C)(C)[C@H](OS(=O)(=O)CC12CCC(CC1=O)C2(C)C)[C@@H]3O (stereo in doubt; 22) | – | – | – | – | – | – | – | – | 42 | – | –
9 | Cc1cc2ccc(=O)oc2c2c1OC(C)(C)[C@H](OC(=O)C13CCC(C)(C(=O)O1)C3(C)C)[C@@H]2OC(=O)C12CCC(C)(C(=O)O1)C2(C)C (stereo partly drawn) | 33 | 151 | 218 | 0.376 | > 200 | > 532 | – | – | – | – | –
10 | Cc1cc2ccc3c(c2oc1=O)[C@@H](OC(=O)C12CCC(C)(C(=O)O1)C2(C)C)[C@@H](OC(=O)C12CCC(C)(C(=O)O1)C2(C)C)C(C)(C)O3 (stereo partly drawn) | > 113 | 0.0525 | > 2.15e+06 | 0.213 | > 12.5 | > 58.7 | – | – | – | – | –
11 | Cc1cc(=O)oc2c3c(ccc12)OC(C)(C)[C@H](OC(=O)Nc1cccc2ccccc12)[C@@H]3OC(=O)Nc1cccc2ccccc12 | 98 | – | – | – | – | – | Not Active | Not Active | – | – | –
12 | CC(=O)O[C@@H]1c2c(ccc3c(C)cc(=O)oc23)OC(C)(C)[C@@H]1OC(C)=O | 171 | 83100 | 2.06 | – | – | – | – | – | – | – | –
13 | Cc1cc(=O)oc2c3c(ccc12)OC(C)(C)[C@H](OS(=O)(=O)CC12CCC(CC1=O)C2(C)C)[C@@H]3O (stereo in doubt; 23) | 45 | – | – | – | – | – | Not Active | Not Active | – | – | –
14 | Cc1cc(=O)oc2c3c(ccc12)OC(C)(C)[C@H](OC(=O)CC(C)C)[C@@H]3OC(=O)CC(C)C | 42 | – | – | – | – | – | Not Active | Not Active | – | – | –
15 | CC1(C)Oc2ccc3ccc(=O)oc3c2[C@@H](OC(=O)C23CCC(C)(C(=O)O2)C3(C)C)[C@H]1OC(=O)C12CCC(C)(C(=O)O1)C2(C)C (stereo partly drawn) | 35 | 0.256 | 137000 | 0.26 | 26 | 100 | – | – | – | – | –
16 | COc1cc2ccc(=O)oc2c2c1OC(C)(C)[C@H](OC(=O)C13CCC(C)(C(=O)O1)C3(C)C)[C@@H]2OC(=O)C12CCC(C)(C(=O)O1)C2(C)C (stereo partly drawn) | > 153 | 15800 | > 9.68 | – | > 200 | – | – | – | – | Not Active | Not Active
17 | COc1cc2c(c3oc(=O)ccc13)[C@@H](OC(=O)C13CCC(C)(C(=O)O1)C3(C)C)[C@@H](OC(=O)C13CCC(C)(C(=O)O1)C3(C)C)C(C)(C)O2 (stereo partly drawn) | > 153 | 0.192 | > 797000 | 0.128 | > 200 | > 1560 | – | – | – | – | –
18 | Cc1cc(=O)oc2c3c(ccc12)OC(C)(C)[C@H](OC(=O)C12CCC(C)(C(=O)O1)C2(C)C)[C@@H]3OC(=O)C12CC3CC(CC(C3)C1)C2 (stereo partly drawn) | 21.3 | 600 | 35.5 | – | – | – | – | – | – | – | –
19 | Cc1cc2c(c3oc(=O)ccc13)[C@@H](OC(=O)C13CCC(C)(C(=O)O1)C3(C)C)[C@@H](OC(=O)C13CCC(C)(C(=O)O1)C3(C)C)C(C)(C)O2 (stereo partly drawn) | > 95 | 0.000239 | > 3.97e+08 | 0.0635 | > 200 | > 3150 | – | – | – | – | –
20 | COc1cc(=O)oc2c3c(ccc12)OC(C)(C)[C@H](OC(=O)C12CCC(C)(C(=O)O1)C2(C)C)[C@@H]3OC(=O)C12CCC(C)(C(=O)O1)C2(C)C (stereo partly drawn) | > 153 | 2.99 | > 51200 | 0.125 | > 200 | > 1600 | – | – | – | – | –
21 | CC1(C)Oc2ccc3c(C(F)(F)F)cc(=O)oc3c2[C@@H](OC(=O)C23CCC(C)(C(=O)O2)C3(C)C)[C@H]1OC(=O)C12CCC(C)(C(=O)O1)C2(C)C (stereo partly drawn) | > 145 | 1810 | > 80.1 | – | – | – | – | – | – | – | –
22 | Cc1cc(=O)oc2c3c(ccc12)OC(C)(C)[C@H](OC(=O)C12CCC(C)(C(=O)O1)C2(C)C)[C@@H]3OC(=O)C12CCC(C)(C(=O)O1)C2(C)C (stereo in doubt; 19) | – | – | – | – | – | – | – | – | > 157 | – | –
23 | CCCc1cc(=O)oc2c3c(ccc12)OC(C)(C)[C@H](OC(=O)C12CCC(C)(C(=O)O1)C2(C)C)[C@@H]3OC(=O)C12CCC(C)(C(=O)O1)C2(C)C (stereo partly drawn) | > 151 | 17.5 | > 8630 | 0.763 | > 200 | > 262 | – | – | – | – | –
24 | Cc1cc(=O)oc2c3c(ccc12)OC(C)(C)[C@H](OC(=O)c1cccc(Br)c1)[C@@H]3OC(=O)c1cccc(Br)c1 | > 91.6 | – | – | – | – | – | Not Active | Not Active | – | – | –
25 | CC(=O)O[C@@H]1[C@H](OC(=O)C23CCC(C)(C(=O)O2)C3(C)C)c2c(ccc3c(C)cc(=O)oc23)OC1(C)C (stereo partly drawn) | 123 | 55.2 | 2230 | – | – | – | – | – | – | – | –
26 | CC1(C)Oc2ccc3c(-c4ccccc4)cc(=O)oc3c2[C@@H](OC(=O)C23CCC(C)(C(=O)O2)C3(C)C)[C@H]1OC(=O)C12CCC(C)(C(=O)O1)C2(C)C (stereo partly drawn) | > 143 | 120 | > 1190 | – | – | – | – | – | – | – | –
